Calls of active or inactive are those of the source.
Key:
[1] = target: Mitogen-activated protein kinase kinase kinase 7 (Homo sapiens) (UniProt O43318); assay: Inhibition of human TAK1 (1 to 303 residues) using casein as substrate measured after 40 mins in presence of [gamma33P]ATP by scintillation counting method
[2] = tested on: Angiopoietin-1 receptor (Homo sapiens), Q02763 [Q939H,Q940H,Y897S]; assay: Inhibition of human Tie2 Q939H/Q940H/Y897S mutant (771 to end residues) using EFPIYDFLPAKKK as substrate measured after 40 mins in presence of [gamma33P]ATP by scintillation counting method
[3] = target: Ephrin type-A receptor 7 (Homo sapiens) (UniProt Q15375); assay: Inhibition of recombinant human EphA7 (613 to 909 residues) at 10 uM using KTFCGTPEYLAPEVRREPRILSEEEQEMFRDFDYIADWC as substrate measured after 40 mins in presence of [gamma33P]ATP by scintillation counting method
[4] = tested on: Mitogen-activated protein kinase 14 (Homo sapiens), Q16539 [T106M]; assay: Inhibition of recombinant full-length human SAPK2a T106M mutant at 10 uM using myelin basic protein as substrate measured after 40 mins in presence of [gamma33P]ATP by scintillation counting method
[5] = target: Inhibitor of nuclear factor kappa-B kinase subunit alpha (Homo sapiens) (UniProt O15111); assay: Inhibition of recombinant full-length human IKKalpha (959 to end residues) at 10 uM using peptide substrate measured after 40 mins in presence of [gamma33P]ATP by scintillation counting method
[6] = tested on: Tyrosine-protein kinase ABL1 (Homo sapiens), P00519 [T315I]; assay: Inhibition of recombinant human ABL T315I mutant (27 to end residues) at 10 uM using EAIYAAPFAKKK as substrate measured after 40 mins in presence of [gamma33P]ATP by scintillation counting method
[7] = target: Mitogen-activated protein kinase kinase kinase 20 (Homo sapiens) (UniProt Q9NYL2); assay: Inhibition of recombinant full-length human ZAK at 10 uM using MBP as substrate measured after 40 mins in presence of [gamma33P]ATP by scintillation counting method
Sequence of Mitogen-activated protein kinase kinase kinase 20 (Homo sapiens) (Q9NYL2 2-800 limits assumed): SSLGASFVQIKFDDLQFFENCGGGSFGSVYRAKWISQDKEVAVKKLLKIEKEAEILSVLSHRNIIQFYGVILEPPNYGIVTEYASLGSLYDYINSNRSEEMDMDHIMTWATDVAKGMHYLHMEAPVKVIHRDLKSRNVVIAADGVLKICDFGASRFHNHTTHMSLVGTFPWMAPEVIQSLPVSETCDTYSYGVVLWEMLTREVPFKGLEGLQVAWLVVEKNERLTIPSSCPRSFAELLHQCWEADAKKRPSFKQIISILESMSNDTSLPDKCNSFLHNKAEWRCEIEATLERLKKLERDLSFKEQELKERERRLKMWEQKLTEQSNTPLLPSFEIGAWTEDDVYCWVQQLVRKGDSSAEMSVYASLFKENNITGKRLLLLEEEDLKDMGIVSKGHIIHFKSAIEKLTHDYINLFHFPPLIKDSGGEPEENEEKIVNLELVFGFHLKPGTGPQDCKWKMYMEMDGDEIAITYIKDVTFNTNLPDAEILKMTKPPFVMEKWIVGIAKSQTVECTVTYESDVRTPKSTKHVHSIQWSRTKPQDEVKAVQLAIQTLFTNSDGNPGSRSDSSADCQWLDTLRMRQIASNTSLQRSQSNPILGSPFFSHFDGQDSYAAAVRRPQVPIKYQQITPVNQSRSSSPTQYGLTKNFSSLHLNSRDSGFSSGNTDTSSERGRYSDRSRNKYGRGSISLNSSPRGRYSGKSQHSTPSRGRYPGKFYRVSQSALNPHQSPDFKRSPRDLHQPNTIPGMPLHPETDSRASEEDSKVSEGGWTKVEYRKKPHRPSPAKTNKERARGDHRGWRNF

[8] = target: Serine/threonine-protein kinase 26 (Homo sapiens) (UniProt Q9P289); assay: Inhibition of recombinant human MST4 (4 to 304 residues) at 10 uM using RLGRDKYKTLRQIRQ as substrate measured after 40 mins in presence of [gamma33P]ATP by scintillation counting method
Sequence of Serine/threonine-protein kinase 26 (Homo sapiens) (Q9P289 2-416 limits assumed): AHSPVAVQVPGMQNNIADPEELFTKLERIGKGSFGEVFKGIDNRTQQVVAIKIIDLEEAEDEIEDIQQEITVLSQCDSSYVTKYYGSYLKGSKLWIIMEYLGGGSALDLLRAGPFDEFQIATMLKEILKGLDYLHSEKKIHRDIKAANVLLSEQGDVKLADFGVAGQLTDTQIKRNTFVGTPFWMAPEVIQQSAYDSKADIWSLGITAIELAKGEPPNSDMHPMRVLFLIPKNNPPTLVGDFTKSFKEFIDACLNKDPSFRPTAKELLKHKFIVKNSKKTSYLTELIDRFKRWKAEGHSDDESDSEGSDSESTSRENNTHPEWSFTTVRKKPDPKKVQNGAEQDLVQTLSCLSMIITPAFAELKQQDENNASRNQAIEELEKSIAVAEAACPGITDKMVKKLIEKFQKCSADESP

[9] = target: LIM domain kinase 2 (Homo sapiens) (UniProt P53671); assay: Inhibition of recombinant human LIMK2 at 10 uM by radiometric method
Sequence of LIM domain kinase 2 (Homo sapiens) (P53671 whole entry, looked up, the tested form may be a part): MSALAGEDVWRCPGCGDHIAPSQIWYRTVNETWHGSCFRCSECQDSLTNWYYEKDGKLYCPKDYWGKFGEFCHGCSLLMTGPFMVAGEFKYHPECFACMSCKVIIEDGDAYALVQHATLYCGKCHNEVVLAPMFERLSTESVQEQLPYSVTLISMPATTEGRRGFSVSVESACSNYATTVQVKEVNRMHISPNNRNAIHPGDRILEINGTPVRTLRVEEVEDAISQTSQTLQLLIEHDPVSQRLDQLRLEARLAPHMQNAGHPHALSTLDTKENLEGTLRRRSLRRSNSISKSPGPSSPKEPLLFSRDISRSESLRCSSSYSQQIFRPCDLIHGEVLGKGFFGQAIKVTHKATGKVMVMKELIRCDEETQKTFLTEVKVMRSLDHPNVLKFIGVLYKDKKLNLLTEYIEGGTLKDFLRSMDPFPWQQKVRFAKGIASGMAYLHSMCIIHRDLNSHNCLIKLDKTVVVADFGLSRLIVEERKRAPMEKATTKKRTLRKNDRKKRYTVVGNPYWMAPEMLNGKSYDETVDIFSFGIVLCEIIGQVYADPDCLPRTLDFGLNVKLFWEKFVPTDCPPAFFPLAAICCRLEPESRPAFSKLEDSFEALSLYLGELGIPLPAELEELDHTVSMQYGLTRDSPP

[10] = target: CDK9/cyclin T1 (Homo sapiens) (UniProt O60563+P50750); assay: Inhibition of recombinant full length human CDK9/cyclinT1 at 10 uM using KTFCGTPEYLAPEVRREPRILSEEEQEMFRDFDYIADWC as substrate measured after 40 mins in presence of [gamma33P]ATP by scintillation counting method; type: protein-complex assay
[11] = target: Bromodomain testis-specific protein (Homo sapiens) (UniProt Q58F21); assay: Binding affinity to human partial length BRDT bromodomain 2 (K250 to E382 residues) expressed in bacterial expression system at 1 uM by BROMOscan assay
Outline: (§1)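 BROMOscan bromodomain cross-screen run by an outside service, compound at 1 µM against 32 recombinant bromodomains. Binding given as percent of control.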

[12] = target: Tyrosine-protein kinase SYK (Homo sapiens) (UniProt P43405); assay: Inhibition of recombinant full-length human Syk at 10 uM using poly(Glu, Tyr) 4:1 as substrate measured after 120 mins in presence of [gamma33P]ATP by scintillation counting method
[13] = target: Platelet-derived growth factor receptor beta (Homo sapiens) (UniProt P09619); assay: Inhibition of recombinant human PDGFRbeta (557 to end residues) at 10 uM using poly(Glu, Tyr) 4:1 as substrate measured after 40 mins in presence of [gamma33P]ATP by scintillation counting method
Sequence of Platelet-derived growth factor receptor beta (Homo sapiens) (P09619 whole entry): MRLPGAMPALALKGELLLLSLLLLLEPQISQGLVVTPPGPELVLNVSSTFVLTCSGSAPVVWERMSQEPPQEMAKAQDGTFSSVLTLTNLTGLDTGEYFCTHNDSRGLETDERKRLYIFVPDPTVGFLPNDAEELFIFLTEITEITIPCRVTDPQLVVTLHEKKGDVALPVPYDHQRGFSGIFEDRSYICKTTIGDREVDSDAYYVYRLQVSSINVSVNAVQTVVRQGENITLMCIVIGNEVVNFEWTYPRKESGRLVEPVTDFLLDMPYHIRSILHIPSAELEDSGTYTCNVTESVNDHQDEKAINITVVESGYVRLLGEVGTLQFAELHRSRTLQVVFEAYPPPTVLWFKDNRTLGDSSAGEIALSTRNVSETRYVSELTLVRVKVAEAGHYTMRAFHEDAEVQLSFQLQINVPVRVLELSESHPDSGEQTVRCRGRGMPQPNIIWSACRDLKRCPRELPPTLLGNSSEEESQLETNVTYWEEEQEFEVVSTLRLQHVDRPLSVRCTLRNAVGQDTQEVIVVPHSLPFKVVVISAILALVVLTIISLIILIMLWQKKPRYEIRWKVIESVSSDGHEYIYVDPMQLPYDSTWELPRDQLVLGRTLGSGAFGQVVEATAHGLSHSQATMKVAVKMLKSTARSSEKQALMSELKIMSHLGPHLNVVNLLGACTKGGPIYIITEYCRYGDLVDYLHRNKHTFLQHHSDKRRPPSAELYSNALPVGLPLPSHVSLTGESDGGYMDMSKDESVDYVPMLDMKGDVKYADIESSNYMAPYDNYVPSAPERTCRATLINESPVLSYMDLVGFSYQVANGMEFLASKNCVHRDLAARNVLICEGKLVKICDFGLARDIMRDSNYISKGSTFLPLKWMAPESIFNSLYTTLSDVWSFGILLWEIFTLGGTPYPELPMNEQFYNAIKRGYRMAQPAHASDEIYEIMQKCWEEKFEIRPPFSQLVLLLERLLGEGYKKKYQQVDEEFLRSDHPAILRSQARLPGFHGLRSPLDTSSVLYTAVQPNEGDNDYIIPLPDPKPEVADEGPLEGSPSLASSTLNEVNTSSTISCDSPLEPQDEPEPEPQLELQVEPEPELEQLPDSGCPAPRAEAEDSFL

[14] = tested on: Eukaryotic elongation factor 2 kinase (Homo sapiens), O00418 [H23R]; assay: Inhibition of recombinant human EEF2K H23R mutant (2 to end residues) at 10 uM using RKKFGESEKTKTKEFL as substrate measured after 40 mins in presence of [gamma33P]ATP by scintillation counting method
[15] = Lipophilicity, log D of the compound at pH 7.4 by HPLC analysis; type: physicochemical; conditions: buffer
[16] = target: Serine/threonine-protein kinase 25 (Homo sapiens) (UniProt O00506); assay: Inhibition of human STK25 (1 to 308 residues) using RLGRDKYKTLRQIRQ as substrate measured after 40 mins in presence of [gamma33P]ATP by scintillation counting method
Sequence of Serine/threonine-protein kinase 25 (Homo sapiens) (O00506 whole entry, looked up, the tested form may be a part): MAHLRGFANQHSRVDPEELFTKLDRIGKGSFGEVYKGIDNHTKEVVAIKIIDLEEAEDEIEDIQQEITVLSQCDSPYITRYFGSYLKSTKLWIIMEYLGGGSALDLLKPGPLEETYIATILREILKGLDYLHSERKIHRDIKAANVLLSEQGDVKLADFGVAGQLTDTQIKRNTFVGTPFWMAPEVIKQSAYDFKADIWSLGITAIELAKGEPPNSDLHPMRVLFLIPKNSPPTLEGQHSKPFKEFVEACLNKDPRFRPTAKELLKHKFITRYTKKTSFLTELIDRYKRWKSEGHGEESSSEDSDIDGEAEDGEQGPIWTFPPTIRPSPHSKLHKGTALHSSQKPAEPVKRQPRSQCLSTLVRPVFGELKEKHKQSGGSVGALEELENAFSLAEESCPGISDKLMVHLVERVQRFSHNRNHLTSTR
Outline: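 Kinase panel of 422 kinases screened by Eurofins KinaseProfiler at a single test-compound concentration of 10 µM.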

[17] = target: Transcription intermediary factor 1-alpha (Homo sapiens) (UniProt O15164); assay: Binding affinity to human partial length TRIM24 (P790 to P977 residues) expressed in bacterial expression system at 1 uM by BROMOscan assay; outline: as §1
Sequence of Transcription intermediary factor 1-alpha (Homo sapiens) (O15164 whole entry, the tested form may be a part): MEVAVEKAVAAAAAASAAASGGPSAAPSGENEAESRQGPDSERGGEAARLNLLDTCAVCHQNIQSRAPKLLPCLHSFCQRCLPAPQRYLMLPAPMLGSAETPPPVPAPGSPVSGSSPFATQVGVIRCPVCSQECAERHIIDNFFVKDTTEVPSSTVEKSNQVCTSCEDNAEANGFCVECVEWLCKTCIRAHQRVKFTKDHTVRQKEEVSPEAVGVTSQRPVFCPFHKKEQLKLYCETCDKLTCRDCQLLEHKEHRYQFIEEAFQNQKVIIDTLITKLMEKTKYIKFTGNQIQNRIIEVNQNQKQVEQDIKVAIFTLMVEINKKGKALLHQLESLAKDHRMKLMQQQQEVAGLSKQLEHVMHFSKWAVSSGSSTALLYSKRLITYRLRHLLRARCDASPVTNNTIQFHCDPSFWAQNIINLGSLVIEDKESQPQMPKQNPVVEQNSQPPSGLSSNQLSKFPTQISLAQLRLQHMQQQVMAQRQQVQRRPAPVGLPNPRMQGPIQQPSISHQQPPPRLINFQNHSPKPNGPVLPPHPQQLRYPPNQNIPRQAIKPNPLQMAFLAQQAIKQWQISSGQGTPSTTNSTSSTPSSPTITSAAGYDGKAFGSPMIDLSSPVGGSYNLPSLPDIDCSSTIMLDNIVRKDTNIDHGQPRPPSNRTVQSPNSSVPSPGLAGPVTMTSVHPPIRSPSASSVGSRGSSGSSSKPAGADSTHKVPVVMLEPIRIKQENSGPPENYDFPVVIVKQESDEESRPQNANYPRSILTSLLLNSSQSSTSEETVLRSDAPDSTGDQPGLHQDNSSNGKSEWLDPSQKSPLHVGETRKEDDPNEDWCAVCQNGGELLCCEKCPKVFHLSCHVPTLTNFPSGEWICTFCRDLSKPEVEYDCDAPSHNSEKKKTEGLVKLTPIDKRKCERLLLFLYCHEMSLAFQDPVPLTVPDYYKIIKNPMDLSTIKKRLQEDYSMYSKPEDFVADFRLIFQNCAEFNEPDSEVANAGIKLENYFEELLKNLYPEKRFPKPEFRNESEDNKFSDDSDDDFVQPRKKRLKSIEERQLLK

[18] = target: ATPase family AAA domain-containing protein 2B (Homo sapiens) (UniProt Q9ULI0); assay: Binding affinity to human partial length ATAD2B (Q955 to R1082 residues) expressed in bacterial expression system at 1 uM by BROMOscan assay; outline: as §1
[19] = target: Tyrosine-protein kinase JAK2 (Homo sapiens) (UniProt O60674); assay: Inhibition of recombinant human JAK2 (808 to end residues) at 10 uM using KTFCGTPEYLAPEVRREPRILSEEEQEMFRDFDYIADWC as substrate measured after 40 mins in presence of [gamma33P]ATP by scintillation counting method
[20] = target: Bromodomain adjacent to zinc finger domain protein 2B (Homo sapiens) (UniProt Q9UIF8); assay: Binding affinity to human partial length BAZ2B (S2054 to S2168 residues) expressed in bacterial expression system at 1 uM by BROMOscan assay; outline: as §1
[21] = target: Serine/threonine-protein kinase WNK2 (Homo sapiens) (UniProt Q9Y3S1); assay: Inhibition of human WNK2 (166 to 489 residues) using myelin basic protein as substrate measured after 40 mins in presence of [gamma33P]ATP by scintillation counting method
[22] = tested on: RAF proto-oncogene serine/threonine-protein kinase (Homo sapiens), P04049 [Y340D,Y341D]; assay: Inhibition of recombinant human c-RAF Y340D/Y341D mutant (360 to end residues) at 10 uM using inactive MEK1 as substrate measured after 40 mins in presence of [gamma33P]ATP by scintillation counting method
[23] = target: Phosphatidylinositol 4-phosphate 5-kinase type-1 gamma (Homo sapiens) (UniProt O60331); assay: Inhibition of recombinant full-length human PIP5K1gamma at 10 uM using phosphatidylinositol 4-phosphate as substrate measured after 40 mins by HTRF assay

Sequence of Mitogen-activated protein kinase kinase kinase 7 (Homo sapiens) (O43318 whole entry, the tested form may be a part): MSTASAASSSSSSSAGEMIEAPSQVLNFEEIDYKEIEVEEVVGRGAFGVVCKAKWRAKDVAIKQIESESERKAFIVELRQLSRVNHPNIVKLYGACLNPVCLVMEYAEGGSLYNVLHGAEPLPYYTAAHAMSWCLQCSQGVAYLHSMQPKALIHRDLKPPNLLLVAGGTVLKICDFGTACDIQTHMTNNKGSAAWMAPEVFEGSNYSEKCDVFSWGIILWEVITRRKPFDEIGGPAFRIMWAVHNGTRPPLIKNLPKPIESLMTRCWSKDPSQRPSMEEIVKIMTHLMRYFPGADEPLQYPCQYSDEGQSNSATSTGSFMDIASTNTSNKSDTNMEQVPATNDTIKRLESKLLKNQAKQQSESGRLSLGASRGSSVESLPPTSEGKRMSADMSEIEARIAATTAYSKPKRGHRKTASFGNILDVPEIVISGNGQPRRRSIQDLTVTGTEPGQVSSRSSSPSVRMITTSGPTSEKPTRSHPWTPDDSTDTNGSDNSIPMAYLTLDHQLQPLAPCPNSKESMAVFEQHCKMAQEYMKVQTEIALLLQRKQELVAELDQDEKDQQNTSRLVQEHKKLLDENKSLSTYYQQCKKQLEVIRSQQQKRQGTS

CN1C[C@H](Nc2nc3cc[nH]c3c(=O)n2C)C[C@H](c2ccc3c(c2)OCCO3)C1
inactive: inhibition [1] | inhibition [2] | inhibition [3] | inhibition [4] | inhibition [5] | inhibition [6] | inhibition [7] | inhibition [8] | inhibition [9] | inhibition [10] | Activity [11] | inhibition [12] | inhibition [13] | inhibition [14] | inhibition [16] | Activity [17] | Activity [18] | inhibition [19] | inhibition [21] | inhibition [22] | inhibition [23]
1.9: logD [15]
active: Activity [20]

From ChEMBL document CHEMBL4350961, “Discovery of Pyrrolo[3,2- d]pyrimidin-4-one Derivatives as a New Class of Potent and Cell-Active Inhibitors of P300/CBP-Associated Factor Bromodomain” (J Med Chem, 2019)
